Assays:
Format in all cases: functional, Salmonella enterica subsp. enterica serovar Typhimurium
Salmonella typhimurium [1] = assay: (§1) Mutagenicity determined by Ames assay in Salmonella Typhimurium strain TA98, with metabolic activation by Aroclor 1254 induced rat liver S9 at a dose of 0.5 ug/plate
Outline: (§2)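 Ames plate incorporation assay, modified per Claxton, in TA98. Compounds dissolved in DMSO. Each plate received 0.8 mg S9 protein from livers of Aroclor 1254-treated male rats, plus NADPH-generating cofactors. Each dose was run in duplicate on two or three separate occasions. Values are mean His+ revertants/plate.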

Salmonella typhimurium [2] = assay: (§3) Mutagenicity determined by Ames assay in Salmonella Typhimurium strain TA98, with metabolic activation by Aroclor 1254 induced rat liver S9 at a dose of 1.0 ug/plate; outline: as §2
Salmonella typhimurium [3] = assay: (§4) Mutagenicity determined by Ames assay in Salmonella Typhimurium strain TA98, with metabolic activation by Aroclor 1254 induced rat liver S9 at a dose of 10 ug/plate; outline: as §2
Salmonella typhimurium [4] = assay: (§5) Mutagenicity determined by Ames assay in Salmonella Typhimurium strain TA98, with metabolic activation by Aroclor 1254 induced rat liver S9 at a dose of 20 ug/plate; outline: as §2
Salmonella typhimurium [5] = assay: (§6) Mutagenicity determined by Ames assay in Salmonella Typhimurium strain TA98, with metabolic activation by Aroclor 1254 induced rat liver S9 at a dose of 5 ug/plate; outline: as §2
Salmonella typhimurium [6] = assay: Mutagenicity determined by Ames assay in Salmonella Typhimurium strain TA98, without metabolic activation by Aroclor 1254 induced rat liver S9 at a dose of 0.5 ug/plate; design: unit: revertants/plate
Outline: (§7)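 Ames plate incorporation assay in TA98, modified per Claxton, with no S9 or cofactors added. Test compounds were given from DMSO solution. Each dose level was plated in duplicate on two or three separate occasions. Read-out is mean His+ revertants/plate.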

Salmonella typhimurium [7] = assay: (§8) Mutagenicity determined by Ames assay in Salmonella Typhimurium strain TA98, without metabolic activation by Aroclor 1254 induced rat liver S9 at a dose of 1.0 ug/plate; outline: as §7
Salmonella typhimurium [8] = assay: (§9) Mutagenicity determined by Ames assay in Salmonella Typhimurium strain TA98, without metabolic activation by Aroclor 1254 induced rat liver S9 at a dose of 10 ug/plate; outline: as §7
Salmonella typhimurium [9] = assay: (§10) Mutagenicity determined by Ames assay in Salmonella Typhimurium strain TA98, without metabolic activation by Aroclor 1254 induced rat liver S9 at a dose of 20 ug/plate; outline: as §7
Salmonella typhimurium [10] = assay: (§11) Mutagenicity determined by Ames assay in Salmonella Typhimurium strain TA98, without metabolic activation by Aroclor 1254 induced rat liver S9 at a dose of 5 ug/plate; outline: as §7
Salmonella typhimurium [11] = assay: (§12) Specific mutagenicity in the absence of protein S9, was expressed as His+ revertants/nmol, calculated by least-square linear regression.
Outline: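 Ames plate incorporation assay in TA98 without S9; compounds in DMSO; doses in duplicate on two or three occasions. His+ revertants/nmol from least-squares linear regression of the linear part of the dose-response curve, up to 10 µg/plate for most compounds and to 5 or 20 µg/plate for others.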

Salmonella typhimurium [12] = assay: (§13) Specific mutagenicity in the presence of protein S9, was expressed as His+ revertants/nmol, calculated by least-square linear regression.
Outline: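 Ames plate incorporation assay in TA98 with 0.8 mg Aroclor 1254-induced male rat liver S9 protein per plate plus NADPH-generating cofactors; compounds in DMSO; doses in duplicate on two or three occasions. His+ revertants/nmol from least-squares linear regression of the dose-response curve's linear part, up to 10 µg/plate.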

Salmonella typhimurium [13] = assay: as §3; remark: listed apart in the source
Outline: (§14)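 Ames plate incorporation test following Claxton's modification, with compounds dissolved in DMSO. Each plate received 0.8 mg S9 protein from livers of Aroclor 1254-treated male rats plus NADPH-generating cofactors. Each dose was plated in duplicate on two or three separate occasions, and the value is the mean His⁺ revertants/plate. The positive control was 2-anthramine at 0.5 μg/plate, with DMSO as the solvent control.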

Salmonella typhimurium [14] = assay: as §5; outline: as §14; remark: listed apart in the source
Salmonella typhimurium [15] = assay: as §6; outline: as §14; remark: listed apart in the source
Salmonella typhimurium [16] = assay: as §8; remark: listed apart in the source
Outline: (§15)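 Ames plate incorporation test following Claxton's modification, run without S9, with compounds dissolved in DMSO. Each dose was plated in duplicate on two or three separate occasions, and the value is the mean His⁺ revertants/plate. The positive control was 2-nitrofluorene at 3 μg/plate, with DMSO as the solvent control.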

Salmonella typhimurium [17] = assay: as §9; outline: as §15; remark: listed apart in the source
Salmonella typhimurium [18] = assay: as §12; remark: listed apart in the source
Outline: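 Calculated as His⁺ revertants/nmol by least-squares linear regression over the linear portion of the no-S9 plate-incorporation dose–response (DMSO solutions, duplicate plates, two or three occasions). The fit ran to 10 μg/plate for most compounds, but for two compounds it ran to 5 or 20 μg/plate.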

Salmonella typhimurium [19] = assay: as §13; remark: listed apart in the source
Outline: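 Calculated as His⁺ revertants/nmol by least-squares linear regression over the linear portion of the dose–response to 10 μg/plate. Plates received 0.8 mg Aroclor 1254-induced male rat liver S9 protein with NADPH-generating cofactors. Compounds were dissolved in DMSO and plated in duplicate on two or three occasions.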

Salmonella typhimurium [20] = assay: as §1; outline: as §14; remark: listed apart in the source
Salmonella typhimurium [21] = assay: as §10; outline: as §15; remark: listed apart in the source
Salmonella typhimurium [22] = assay: as §11; outline: as §15; remark: listed apart in the source
Salmonella typhimurium [23] = assay: as §4; outline: as §14; remark: listed apart in the source

SMILES | Mutagenicity (Salmonella typhimurium [1]) | Mutagenicity (Salmonella typhimurium [2]) | Mutagenicity (Salmonella typhimurium [3]) | Mutagenicity (Salmonella typhimurium [4]) | Mutagenicity (Salmonella typhimurium [5]) | Mutagenicity (Salmonella typhimurium [6]) | Mutagenicity (Salmonella typhimurium [7]) | Mutagenicity (Salmonella typhimurium [8]) | Mutagenicity (Salmonella typhimurium [9]) | Mutagenicity (Salmonella typhimurium [10]) | Activity (Salmonella typhimurium [11]) | Activity (Salmonella typhimurium [12]) | Mutagenicity (Salmonella typhimurium [13]) | Mutagenicity (Salmonella typhimurium [14]) | Mutagenicity (Salmonella typhimurium [15]) | Mutagenicity (Salmonella typhimurium [16]) | Mutagenicity (Salmonella typhimurium [17]) | Activity (Salmonella typhimurium [18]) | Activity (Salmonella typhimurium [19]) | Mutagenicity (Salmonella typhimurium [20]) | also measured
C1=CC2OC2c2ccc3c4c5c(cccc5cc3c21)C=C4 (stereo not drawn) | 58 | 71 | 272 | 350 | 176 | 28 | 26 | 39 | 46 | 34 | 0.2 | 5.6 | – | – | – | – | – | – | – | – | –
O[C@H]1C=Cc2c(ccc3c4c5c(cccc5cc23)C=C4)[C@@H]1O | – | – | – | – | – | 36 | – | – | – | – | – | – | 100 | 543 | 335 | 40 | 45 | 0.7 | 9.4 | 67 | Mutagenicity (Salmonella typhimurium [21]): 75; Mutagenicity (Salmonella typhimurium [22]): 43; Mutagenicity (Salmonella typhimurium [23]): 469
O[C@H]1c2ccc3c4c5c(cccc5cc3c2[C@@H]2OC2[C@@H]1O)C=C4 (stereo partly drawn) | – | – | – | – | – | 37 | – | – | – | – | – | – | 86 | 148 | 283 | 53 | 172 | 10 | 12.9 | 51 | Mutagenicity (Salmonella typhimurium [21]): 93; Mutagenicity (Salmonella typhimurium [22]): 186; Mutagenicity (Salmonella typhimurium [23]): 287
C1=Cc2c3ccc4ccccc4c3cc3cccc1c23 [BENZO[J]ACEANTHRYLENE] | 76 | 103 | 694 | 915 | 429 | 35 | 39 | 32 | 38 | 38 | 0.1 | 12.9 | – | – | – | – | – | – | – | – | –
